{"source": "ChEMBL document CHEMBL1147104", "about": "“Neonatal coinfection model of coagulase-negative Staphylococcus (Staphylococcus epidermidis) and Candida albicans: fluconazole prophylaxis enhances survival and growth” (Antimicrob Agents Chemother, 2007)", "key": {"[1]": {"system": "Staphylococcus epidermidis", "assay": "Inhibition of Staphylococcus epidermidis Hay ATCC 55133 at 1 ug/ml by broth microdilution method", "assay_type": "functional, organism-based"}, "[2]": {"assay": "Serum trough levels in Wistar rat pup at 10 mg/kg of body weight/day, ip after 96 hrs by ELISA", "assay_type": "ADME, organism-based", "set-up": "dose 10 mg/kg, route intraperitoneal", "details": "read-out: Cmin", "how_it_was_run": "(§1)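 Pups received 10 mg/kg/day i.p. for 4 days. Troughs were taken just before the next dose (24, 48, 72 h) and 24 h after the fourth dose (96 h). Blood was collected by cardiac puncture from 12-15 pups per time point, and serum from 3 pups was pooled per sample, giving 4-5 samples. Serum was stored at −70°C and assayed in one batch. The assay was linear from 0.2 to 200 µg/ml.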"}, "[3]": {"system": "Rattus norvegicus", "assay": "Decrease in mortality of neonatal Wistar rat infected with Candida albicans ATCC 32354 at 10 mg/kg of body weight/day, ip for 4 days beginning 24 hrs before infection", "assay_type": "functional", "set-up": "scale not given: the % may be the effect or the level left", "details": "route intraperitoneal", "how_it_was_run": "(§2)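 Wistar pups aged 1-2 days, kept with dams, were immunosuppressed with 0.2 ml 20% intralipid i.p. (two doses on day 1, one each on days 2 and 3). Drug or placebo was given i.p. daily for 4 days from 24 h before infection. Littermates were randomized and infected s.c. on days 2 and 3 with 2 × 10⁸ CFU C. albicans, alone or with 2 × 10⁶ CFU S. epidermidis. Survival was followed daily for 9 days; groups were compared by Fisher exact test.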"}, "[4]": {"assay": "Serum trough levels in Wistar rat pup at 10 mg/kg of body weight/day, ip after 48 hrs by ELISA", "assay_type": "ADME, organism-based", "set-up": "dose 10 mg/kg, route intraperitoneal", "details": "read-out: Cmin", "how_it_was_run": "as §1"}, "[5]": {"assay": "Serum trough levels in Wistar rat pup at 10 mg/kg of body weight/day, ip after 24 hrs by ELISA", "assay_type": "ADME, organism-based", "set-up": "dose 10 mg/kg, route intraperitoneal", "details": "read-out: Cmin", "how_it_was_run": "as §1"}, "[6]": {"assay": "Serum trough levels in Wistar rat pup at 10 mg/kg of body weight/day, ip after 72 hrs by ELISA", "assay_type": "ADME, organism-based", "set-up": "dose 10 mg/kg, route intraperitoneal", "details": "read-out: Cmin", "how_it_was_run": "as §1"}, "[7]": {"system": "Rattus norvegicus", "assay": "Increase in growth of neonatal Wistar rat infected with Candida albicans ATCC 32354 assessed as weight gain at 10 mg/kg of body weight/day, ip for 4 days beginning 24 hrs before infection relative to control", "assay_type": "functional, organism-based", "set-up": "dose 10 mg/kg", "how_it_was_run": "(§3)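 In intralipid-immunosuppressed neonatal Wistar pups, littermates were randomized, dosed i.p. daily for 4 days from 24 h pre-infection, and infected s.c. on days 2 and 3 with 2 × 10⁸ CFU C. albicans, with or without 2 × 10⁶ CFU S. epidermidis. Nonedematous weight was recorded daily for 9 days. Slopes of each pup's weight curve were calculated, and group means were compared by one-way ANOVA.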"}, "[8]": {"system": "Rattus norvegicus", "assay": "Decrease in mortality of neonatal Wistar rat infected with Candida albicans ATCC 32354 and Staphylococcus epidermidis Hay at 10 mg/kg of body weight/day, ip for 4 days beginning 24 hrs before infection", "assay_type": "functional", "set-up": "scale not given: the % may be the effect or the level left", "details": "route intraperitoneal", "how_it_was_run": "as §2"}, "[9]": {"system": "Rattus norvegicus", "assay": "Survival of neonatal Wistar rat infected with Candida albicans ATCC 32354 at 10 mg/kg of body weight/day, ip for 4 days beginning 24 hrs before infection", "assay_type": "functional", "details": "route intraperitoneal", "how_it_was_run": "as §2"}, "[10]": {"system": "Rattus norvegicus", "assay": "Increase in growth of neonatal Wistar rat infected with Candida albicans ATCC 32354 and Staphylococcus epidermidis Hay assessed as weight gain at 10 mg/kg of body weight/day, ip for 4 days beginning 24 hrs before infection relative to control", "assay_type": "functional, organism-based", "set-up": "dose 10 mg/kg", "how_it_was_run": "as §3"}, "[11]": {"system": "Rattus norvegicus", "assay": "Survival of neonatal Wistar rat infected with Staphylococcus epidermidis Hay and Candida albicans ATCC 32354 at 10 mg/kg of body weight/day, ip for 4 days beginning 24 hrs before infection", "assay_type": "functional", "details": "route intraperitoneal", "how_it_was_run": "as §2"}, "[12]": {"system": "Candida albicans", "assay": "Inhibition of Candida albicans ATCC 32354 at 1 ug/ml by broth microdilution method", "assay_type": "functional, organism-based", "how_it_was_run": "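CLSI M27-A2 broth microdilution. Inoculum was 1-5 × 10³ CFU/ml in RPMI 1640 buffered with MOPS to pH 7. Twofold drug dilutions from 125 to 0.25 µg/ml were tested at 35°C for 48 h, with visual reads at 24 and 48 h. The MIC was the lowest concentration giving a ≥50% decrease in turbidity. Trailing growth at 48 h was counted as susceptible.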"}}, "note": "Calls of active or inactive are those of the source. The calls are words filed in the database; no cut-off is given here.", "data": [{"compound": "OC(Cn1cncn1)(Cn1cncn1)c1ccc(F)cc1F", "note": "[FLUCONAZOLE]", "values": [{"measurement": "Activity", "setting": "[1]", "value": "inactive"}, {"measurement": "concentration at 96 h", "setting": "[2]", "value": 1030, "unit": "ng/mL"}, {"measurement": "Activity", "setting": "[3]", "value": 30, "unit": "%"}, {"measurement": "concentration at 48 h", "setting": "[4]", "value": 2500, "unit": "ng/mL"}, {"measurement": "concentration at 24 h", "setting": "[5]", "value": 1550, "unit": "ng/mL"}, {"measurement": "concentration at 72 h", "setting": "[6]", "value": 1510, "unit": "ng/mL"}, {"measurement": "Activity", "setting": "[7]", "value": "Active"}, {"measurement": "Activity", "setting": "[8]", "value": 36, "unit": "%"}, {"measurement": "survival at 10 mg/kg", "setting": "[9]", "value": 85.7, "unit": "%"}, {"measurement": "Activity", "setting": "[10]", "value": "Active"}, {"measurement": "survival at 10 mg/kg", "setting": "[11]", "value": 75.6, "unit": "%"}, {"measurement": "Activity", "setting": "[12]", "value": "Active"}]}]}
